APP 5UTR inh: APP translation inhibition | SH-SY5Y APP 5'UTR-luciferase reporter, luminescence | 0.82% of 190,000 active | inhibition, % at 2 µM | AID 1285;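 active = inhibition above a set limit, derived from the sample mean plus 3 SD, cut at about 45% in these data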
bCat nuc transl: modulators of beta-catenin nuclear translocation | HeLa beta-catenin nuclear translocation, immunofluorescence imaging | nuclear translocation activity, % at 5 µM | 0.3% of 190,000 active | AID 1665;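 active = nuclear translocation activity above 50% at 5 µM, with a well cell count of 50 or more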;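 note: per-cell ratio of nuclear to cytoplasmic median beta-catenin stain intensity; plate controls were DMSO negative control for no effect and GSK-3 inhibitor IX positive control for full effect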
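Assay system: human HeLa cells, native beta-catenin; doses: 5 µM primary, 0.02–20 µM confirmation; incubation: compound treatment 24 h, 37°C, 5% CO2; technique: fluorescence imaging of beta-catenin antibody stain plus DAPI; measure: % activation, nuclear-to-cytoplasmic median beta-catenin signal ratio per cell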
Lmaj promast: Leishmania major promastigote growth inhibition; Leishmania major promastigotes, resazurin fluorescence viability; inhibition, % at 10 µM; 9% of 200,000 active; AID 1063; in the data active = inhibition above about 50%;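 note: promastigotes grown with compound for 44 hours at 28 °C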
Ba/F3 V617F tox: lowers viability of Ba/F3 cells expressing EpoR and JAK2V617F; 1.1% of 220,000 active; ATP luminescence; inhibition, % at 5.6 µM;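 active = inhibition above the campaign mean plus 3 SD over all tested compounds, cut at about 24% in these data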;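 note: cytokine-independent growth of Ba/F3 cells driven by EpoR plus mutant JAK2; 0% = DMSO-treated cells and 100% = JAK inhibitor I control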
MT stabilizer: stabilizes microtubules in HeLa cells. 0.83% of 200,000 active. HeLa tubulin immunostaining HCS, 24 h; share of cells brighter than vehicle mean+2SD. AID 2205. % tubulin-high responders, % at 10 µM;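 active = plate Z-score above 3 for both tubulin-high and condensed-nucleus cell shares, with cell loss under 80%, at 10 µM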;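 note: anti alpha tubulin signal scored within the nucleus-defined area of each cell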
BaF3 parental: counter-screen for JAK2V617F inhibitors: parental Ba/F3 viability inhibitors; CellTiter-Glo ATP luminescence; inhibition, % at 5.6 µM; AID 1486; 1.1% of 220,000 active;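 active = inhibition above a per-campaign cutoff, the mean inhibition of all tested compounds plus 3 SD, cut at about 27% in these data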;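 note: 0% = DMSO wells and 100% = JAK Inhibitor I control wells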
Starred values were filed as active, the others as inactive; · = no result given. This is a sample that favours compounds with a hit; in the whole collection about 9.6% have one here.

SMILES	APP 5UTR inh	bCat nuc transl	Lmaj promast	Ba/F3 V617F tox	MT stabilizer	BaF3 parental
O=C1/C(=C/c2ccc(Cl)cc2)NC(=S)N1Cc1cccnc1	20.6	0.7	83.7*	-4.5	3.6	-3.5
O=C(Nc1ccccc1Br)C1CC(=O)N(c2ccc3c4c(cccc24)CC3)C1 (stereo not drawn)	-1.2	4.4	62.1*	-1.6	37.7*	2.5
CN(C)CC(O)COC(c1ccccc1)c1ccccc1 (stereo not drawn)	5.9	-2.6	22.2	0.8	2.0	12.6
CN=c1scc(-c2ccc(F)cc2)n1/N=C/c1ccc(O)c(O)c1	37.4	·	100.0*	97.8*	4.5	36.1*
COc1ccc(CC(=O)Nc2cccc(SC)c2)cc1OC	13.5	·	2.1	0.2	1.9	8.3
CCCCN(CC(=O)NCc1ccc(Cl)cc1)S(=O)(=O)c1ccc2c(c1)OCCO2	11.3	-4.4	-4.1	2.8	2.1	2.8
Cc1c(Cl)cccc1NC(=O)[C@@H](NC(=O)c1ccccc1Cl)C(C)C	-1.9	2.1	73.3*	4.0	1.4	13.9
CC(Sc1nc2ccccc2n1C)C(=O)NC(c1ccccc1)c1ccccc1 (stereo not drawn)	-5.5	-0.4	99.8*	0.8	2.7	5.1
C=CCc1cc(Cl)ccc1OCCCNCCO	-10.6	-1.7	98.2*	-1.3	2.5	7.2
COc1ccc(CCNC(=O)C/C(C)=N/NC(=O)C23CC4CC(CC(C4)C2)C3)cc1OC	-30.3	8.5	34.8	-3.2	9.5	1.0
COc1ccccc1-c1cc(C(=O)N/N=C/c2sccc2C)c2ccccc2n1	5.1	1.5	39.4	-0.1	2.5	3.5
CCOC(=O)c1ccc(N=c2sc(C(=O)OC)cc(=O)n2CCCN2CCOCC2)cc1	-23.5	-1.7	99.7*	0.3	1.4	1.2
CCCn1c(C)cc(C(=O)CSc2nc3nc(C)cc(C)n3n2)c1C	-20.9	-1.4	-1.3	-2.7	2.1	0.3
O=C(Nc1cccc([N+](=O)[O-])c1)c1ccc2c(c1)OCCO2	-90.9	-1.4	51.9*	-1.8	1.3	3.3
CCCN(CCC)CC(O)CN(c1cc([N+](=O)[O-])ccc1OC)S(=O)(=O)c1ccccc1 (stereo not drawn)	-3.7	0.8	63.5*	-0.4	3.2	12.2
Cc1ccc2[nH]cc(C(=O)CN3CCN(C)CC3)c2c1	8.0	-1.5	6.3	-1.4	3.1	6.0
COc1ccc2nc(N3CCCC(C(=O)NCCCN4CCN(C)CC4)C3)sc2c1 (stereo not drawn)	-20.1	0.7	63.8*	-0.8	2.1	2.1
Cc1ccccc1NC(=O)C(C)n1c2ccccc2c2nc(=O)cc(C)n21 (stereo not drawn)	·	1.6	·	-0.5	·	1.8
CCOC(=O)N1CCN(S(=O)(=O)c2cc([N+](=O)[O-])c(C)cc2C)CC1	-10.1	-0.5	-1.7	-1.2	2.1	6.0
C=CCn1c(SCc2c(C)noc2C)nc2ccccc2c1=O	94.5*	·	8.5	71.1*	27.3*	71.7*
Cc1oc2c(cc(NS(=O)(=O)c3ccc4c5c(cccc35)C(=O)N4)c3ccccc32)c1C(=O)OC(C)C	17.0	1.4	57.8*	1.6	3.7	1.9
CN1CCN(S(=O)(=O)c2ccc(NC(=S)NC(=O)c3ccccc3)cc2)CC1	-5.1	0.7	3.8	-4.3	3.1	-0.7
O=C(NCCCN1CCOCC1)c1ccc(Sc2ccc(Br)cc2)c([N+](=O)[O-])c1	-29.3	-1.7	91.9*	-0.3	2.3	2.1
COc1ccc(NS(=O)(=O)c2ccc(C(=O)N3CCN(Cc4ccccc4)CC3)cc2)cc1	5.2	-0.3	23.8	-3.0	4.0	1.2
CN(C)S(=O)(=O)N(CC(=O)N1CCN(c2ccccc2F)CC1)c1ccccc1	2.1	0.4	-2.4	-1.5	3.5	3.1
SMILES	APP 5UTR inh	bCat nuc transl	Lmaj promast	Ba/F3 V617F tox	MT stabilizer	BaF3 parental
CNCc1ccccc1Sc1ccc(OC)cc1	-20.5	1.0	9.1	2.0	3.6	3.2
CCNc1ccc(Br)cc(C(=O)/C=C/c2ccccc2Cl)c1=O	-9.8	·	98.6*	-3.4	4.9	2.7
Cc1ccc(C)c(NC(=O)Cn2nc([N+](=O)[O-])c(Br)c2C)c1	0.9	-1.8	73.3*	-2.0	3.0	4.5
O=C(c1cc(-c2ccccc2)n[nH]1)N1CCc2c([nH]c3ccccc23)C1c1ccccn1 (stereo not drawn)	9.8	-1.7	85.7*	-0.1	1.4	7.2
CSc1nc2c(c(=O)[nH]1)C(c1cccc(Cl)c1)CC(=O)N2 (stereo not drawn)	6.3	-1.1	-6.5	2.0	3.3	6.3
c1cc(C(c2nnnn2C2CCCCC2)N2CCN3CCCC3C2)ccn1 (stereo not drawn)	2.9	-10.4	-7.7	2.4	7.4	0.0
Cc1ccc(S(=O)(=O)C2(C(=O)N3CCN(C4CCCCC4)CC3)CC2)cc1	-5.7	·	75.9*	0.2	2.8	0.5
COc1ccc(C(=O)N2CCNC(=O)C2CC(=O)Nc2ccc(C)cc2)cc1 (stereo not drawn)	2.6	1.5	99.6*	6.3	4.6	10.4
Cc1ccc(F)cc1NC(=O)N1c2ccccc2NC(=O)CC1C (stereo not drawn)	·	-0.7	·	-1.5	·	-0.7
O=C(O)c1ccc2c(c1)N(Cc1ccc(F)cc1)C(=O)c1ccccc1S2	2.5	-0.9	5.5	1.3	3.1	-1.1
CC(C)C(NC(=O)C12CC3CC(CC(C3)C1)C2)C(=O)N/N=C/C1=C(N2CCOCC2)C(=C\c2cccc([N+](=O)[O-])c2)/CC1 (stereo not drawn)	-6.7	3.0	96.9*	-1.0	1.7	2.9
COc1ccc(N(CCCN2C(=O)c3cccc4cccc(c34)C2=O)C(=O)c2ccncc2)cc1	-3.5	0.5	68.6*	-1.3	2.3	10.3
Cc1ccccc1S(=O)(=O)NC1=NCCCCC1	-6.4	0.2	-8.9	-1.3	14.5*	0.9
O=C1CC(c2ccccc2)CC(O)=C1C=NCCN1CCN(C(=O)Nc2ccccc2)CC1 (stereo not drawn)	7.8	-5.5	-3.8	1.5	2.8	1.9
O=C(Nc1nc2ccc(S(=O)(=O)N3CCCCC3)cc2s1)c1ccncc1	16.2	0.1	1.8	-1.2	2.7	3.6
CCN1C(=O)C(CC(=O)Nc2ccc(OC)cc2)N(CCc2ccc(F)cc2)C1=S (stereo not drawn)	-11.6	-1.7	40.1	0.9	5.3	-2.4
Cc1ccc(C2=NNC(C(O)C(O)C(O)C(O)CO)S2)cc1 (stereo not drawn)	-15.2	-2.4	-5.7	-1.3	41.8*	3.4
COc1ccc(NC(=S)N2CCN(C/C=C/c3ccccc3)CC2)cc1OC	8.0	4.9	73.6*	-2.7	0.9	2.2
COC(=O)c1cc(=O)n(CCc2ccc(OC)cc2)c(=Nc2ccc(F)c(Cl)c2)s1	7.1	·	99.8*	-3.5	13.6	3.9
COc1ccc2oc(=Nc3cccc(F)c3)c(C(N)=O)cc2c1	-6.6	61.2*	2.7	4.6	8.9	5.3
CCc1ccc(NC(=O)C2(C)Cc3ccccc3C(=O)O2)cc1 (stereo not drawn)	-29.6	-1.9	-2.6	1.9	4.1	5.1
O=C(c1ccccc1F)N(Cc1nc2ccccc2c(=O)[nH]1)C1CCCC1	-10.2	-2.2	-2.0	0.4	1.2	0.0
Cc1nn(C)c(Cl)c1C(=O)NCC(=O)NCc1ccccc1	10.2	1.9	14.1	2.5	3.3	5.7
C=CCNC(=S)NNC(=O)c1ccc(OC(C)C)cc1	-4.3	·	-4.2	-4.2	3.1	1.3
CCOC(=O)c1ccccc1NS(=O)(=O)c1ccc(S(=O)(=O)N2CCCC2)cc1	-9.1	-1.0	2.7	-0.6	4.2	3.8
O=C(Nc1ccc([N+](=O)[O-])cc1)Nc1nc(-c2ccc(Cl)s2)cs1	56.3*	1.2	81.5*	-2.5	1.5	3.7

From PubChem
